This is a sample that favours compounds with a hit; in the whole collection about 1.2% have one here.
ARNT TACC3 PPI – disruptors of ARNT/TACC3 protein interaction, primary screen, biochemical, AlphaScreen, single concentration; Transforming acidic coiled-coil-containing protein 3 (Homo sapiens), Q9Y6A5; AlphaScreen His-ARNT PAS-B/GST-TACC3 binding, luminescence; TACC3 fragment carries E629A point mutation; inhibition, % at 9.99 µM; actives 0.66% (n = 390,000);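 active means mean inhibition of replicates at least 50% and at least half of replicates each reaching 50%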
CAL PDZ FP-1 – untagged CAL PDZ binding inhibitors, primary screen, biochemical, fluorescence polarization, HTS; purified CAL PDZ, TMR-peptide fluorescence polarization, 1 h; Golgi-associated PDZ and coiled-coil motif-containing protein (Homo sapiens), Q9HD26; actives 0.92% (n = 300,000); inhibition, % at 24.9 µM;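 active means mean inhibition of at least 30% with at least half of replicates also reaching 30%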
CAL PDZ FP-2 – CAL PDZ peptide-binding inhibitors, primary screen, biochemical, fluorescence polarization, Cer-tagged CAL PDZ, HTS | Golgi-associated PDZ and coiled-coil motif-containing protein (Homo sapiens), Q9HD26 | purified CAL PDZ, TMR-peptide fluorescence polarization, 1 h | actives 0.02% (n = 330,000) | inhibition, % at 20 µM;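 active means highest replicate inhibition of at least 40%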
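Read-out basis: mP drop reported as inhibition | Assay system: Tagged CAL PDZ protein CerCALP, purified | Benchmarks: Unlabelled peptide for full inhibition, DMSO wells as neutral | Schedule: 1 h incubation at room temperature before polarization reading | Buffer or medium: Sodium phosphate/NaCl buffer pH 7.4 with TCEP, IgG, Thesit | Doses: Single point, 20 µM | Measured by: Fluorescence polarization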
Each line names hits and unclear results; the compound was inactive in the other large screens.

COc1ccccc1-c1ccc2c(c1)[C@@H]1[C@@H](CCN1S(=O)(=O)c1ccccc1F)[C@H](CO)N2	none (no result: CAL PDZ FP-1, CAL PDZ FP-2)
CN(C)c1ccc2cc(S(=O)(=O)O)cc(O)c2c1	ARNT TACC3 PPI 36.0 (no result: CAL PDZ FP-1)
c1cncc(CSc2ccc(-c3ccc4c(c3)OCO4)nn2)c1	CAL PDZ FP-1 46.2
O=C(NC1CCCCC1)C(=S)NCCc1ccccc1	CAL PDZ FP-1 42.9
CC1COCC(C)N1C1=C(Cl)C(=O)c2ccccc2C1=O (stereo not drawn)	ARNT TACC3 PPI 30
C[C@H](CO)N1C[C@H](C)[C@@H](CN(C)C(=O)NC2CCCCC2)Oc2ccc(NS(=O)(=O)c3ccccc3)cc2CC1=O	none (no result: CAL PDZ FP-1, CAL PDZ FP-2)
Nc1c(N2CCOCC2)cc(Cl)c2nonc12	none
CCCNC(=O)Nc1ccc2c(c1)C(=O)N(C)C[C@H](OC)[C@@H](C)CN(C(=O)c1ccccc1F)[C@@H](C)CO2	none (no result: CAL PDZ FP-1, CAL PDZ FP-2)
COc1ccc(CC(=O)NCC2CCCN(Cc3ccc(OC(F)(F)F)cc3)C2)cc1 (stereo not drawn)	CAL PDZ FP-1 63
CN1CCCc2cc(C=O)ccc21	none
CN1CC2(Cc3c1ccc1ccccc31)C(=O)OC(C)(C)OC2=O	none
COC(=O)c1ccc(Cn2cc([N+](=O)[O-])cn2)cc1	CAL PDZ FP-1 68
CCCN1C[C@@H](C)[C@@H](OC)CN(C)C(=O)c2cc(NS(=O)(=O)CC)ccc2OC[C@@H]1C	none (no result: CAL PDZ FP-1, CAL PDZ FP-2)
O=C(C1=NN[C@@H]2C(=O)N(c3cccc(F)c3)C(=O)[C@H]12)c1cnccn1	none (no result: CAL PDZ FP-1)
O=S(=O)(Nc1cccc(-n2cnnn2)c1)c1ccc(F)cc1	none
CCN(CC(=O)Nc1c(F)cccc1F)C(=O)CSCC(=O)Nc1ccc(OC)cc1	none
Cc1cccc(/C(N)=N/OC(=O)c2cccs2)c1	CAL PDZ FP-1 53
O=C(Nc1ccc2oc(-c3ccccc3Cl)nc2c1)c1ncn[nH]1	ARNT TACC3 PPI 50
O=C(O)CN1CCN(CC(=O)O)CCN(CC(=O)O)CCN(CC(=O)O)CC1	ARNT TACC3 PPI 60
C/C(=N\NC(=O)c1c[nH]c2ccccc12)c1ccco1	none
COc1ccc(S(=O)(=O)Nc2ccc3c(c2)CC(=O)N([C@@H](C)CO)C[C@H](C)[C@H](CN(C)C(=O)Nc2cccc4ccccc24)O3)cc1	none (no result: CAL PDZ FP-1, CAL PDZ FP-2)
COc1ccc(Cl)cc1NCCC(O)c1ccc(F)cc1 (stereo not drawn)	none
CCNC(=O)Nc1ccc2c(c1)C(=O)N(C)[C@@H]1CC[C@H](CC(=O)NC3CCCCC3)O[C@@H]1CO2	none (no result: CAL PDZ FP-1, CAL PDZ FP-2)
O=C(CCN1CCCCC1)N[C@H]1CC[C@@H](CCNC(=O)c2cc(Cl)cc(Cl)c2)O[C@H]1CO	none (no result: CAL PDZ FP-1, CAL PDZ FP-2)
Cc1ccc(O)c(-c2cc(-c3cccc(Br)c3)n[nH]2)c1	CAL PDZ FP-1 86
C[C@H]1CN([C@@H](C)CO)C(=O)Cc2cc(NC(=O)CCC(F)(F)F)ccc2O[C@@H]1CN(C)Cc1ccc(Oc2ccccc2)cc1	none (no result: CAL PDZ FP-1, CAL PDZ FP-2)
Cc1ccc(S(=O)(=O)N(C)C)cc1NC(=O)CSc1ncn[nH]1	CAL PDZ FP-1 34
C[C@@H]1CN([C@H](C)CO)C(=O)c2cc(-c3ccc(C#N)cc3)cnc2O[C@H]1CN(C)CC1CCCCC1	none (no result: CAL PDZ FP-1, CAL PDZ FP-2)
CCC(C)Nc1nc(-c2cccc(OC)c2O)nc2ccccc12 (stereo not drawn)	none (no result: CAL PDZ FP-1)
C[C@@H]1CN([C@H](C)CO)S(=O)(=O)c2ccc(-c3ccc(F)cc3)cc2O[C@@H]1CN(C)C(=O)Nc1ccccc1F	none (no result: CAL PDZ FP-1, CAL PDZ FP-2)
Cc1cc(-c2ccc(F)cc2)nc2cc(C(N)=O)nn12	ARNT TACC3 PPI 41
O=Nc1c(O)ccc2cc(S(=O)(=O)O)ccc12	ARNT TACC3 PPI 18.0
CCn1cc([C@@H]2C[C@H]3CN(Cc4cccc(Cl)c4)C(=O)[C@]34CCCN24)c(C)n1	none
O=C(N/N=C/c1cc(Cl)cc([N+](=O)[O-])c1O)c1cccc(S(=O)(=O)N2CCOCC2)c1	ARNT TACC3 PPI 71
O=C(CSc1nc(-c2ccccc2)cc(C(F)(F)F)n1)N1CCOCC1	CAL PDZ FP-1 96
O=C1C[C@@](C(=O)NCCN2CCOCC2)(c2ccc([N+](=O)[O-])cc2)[C@@H](c2ccc(CO)cc2)N1CC12CC3CC(CC(C3)C1)C2	none (no result: CAL PDZ FP-1, CAL PDZ FP-2)
COc1ccc(-n2nc(C(=O)NCC(=O)N3CCN(c4ccccc4F)CC3)c3ccccc3c2=O)cc1	CAL PDZ FP-1 73 (no result: ARNT TACC3 PPI)
C[C@@H]1CCCCO[C@@H](CN(C)C(=O)CCC(F)(F)F)[C@@H](C)CN([C@@H](C)CO)C(=O)c2cc(NC(=O)Nc3ccccc3)ccc2O1	none (no result: CAL PDZ FP-1, CAL PDZ FP-2)
Cc1cnc(CNC(=O)c2ccc(OC3CCN(C(=O)C4CC4)CC3)cc2)cn1	none
CC(=O)[C@H]1[C@@H]2C(=O)N(c3cccc(Cl)c3)C(=O)[C@@H]2[C@H]2c3ccccc3C=CN21	ARNT TACC3 PPI 24
CCCCOc1cc(NCc2ccccc2)c2ncn(C(C)C)c2c1	none
CCCNC(=O)N1[C@@H]2c3ccc(-c4ccc(F)cc4)c(=O)n3C[C@@H]2[C@@H](CO)[C@@H]1C(=O)N1CCCCC1	none (no result: CAL PDZ FP-1, CAL PDZ FP-2)
CCCNC(=O)Nc1ccc2c(c1)C(=O)N(C)C[C@H](OC)[C@@H](C)CN(Cc1ccncc1)[C@@H](C)CO2	none (no result: CAL PDZ FP-1, CAL PDZ FP-2)
O=C(Nc1cccc2ccccc12)c1ccc(F)cc1	CAL PDZ FP-1 52
COc1cc(/C=N/N2C(C)CCCC2C)cc(Br)c1O (stereo not drawn)	none
Cc1cc(C(=O)NP(=O)(N2CCOCC2)N2CCOCC2)c(C)n1-c1ccc(N(C)C)cc1	CAL PDZ FP-1 88
Cc1onc(-c2ccccc2Cl)c1C(=O)NCc1ccccn1	none (no result: CAL PDZ FP-1)
CO[C@@H]1CN(C)C(=O)c2cc(NS(=O)(=O)CC(F)(F)F)ccc2OC[C@H](C)N(Cc2cccnc2)C[C@H]1C	none (no result: CAL PDZ FP-1, CAL PDZ FP-2)
Cc1ccc(S(=O)(=O)N[C@H]2C=C[C@@H](CC(=O)N3CCc4ccccc4C3)O[C@@H]2CO)cc1	none (no result: CAL PDZ FP-1, CAL PDZ FP-2)
Cc1ccc(/C(N)=N/OC(=O)c2cccs2)cc1	none
CC(C)[C@H](NC(=O)OC(C)(C)C)C(=O)N/N=C/c1ccc2nccnc2c1	CAL PDZ FP-1 70
COCC(=O)Nc1ccc2c(c1)[C@H]1C[C@@H](CC(=O)OC)O[C@H](CO)[C@H]1O2	none (no result: CAL PDZ FP-1, CAL PDZ FP-2)
CN(CC(=O)Nc1ccccc1Cl)C(=O)CN1C(=O)NC(c2ccccc2)(c2ccccc2)C1=O	CAL PDZ FP-1 85
COc1ccc(-c2cnc3c(c2)C(=O)N([C@@H](C)CO)C[C@H](C)[C@@H](CN(C)C(=O)NC2CCCC2)O3)cc1	none (no result: CAL PDZ FP-1, CAL PDZ FP-2)
C[C@@H]1CN([C@H](C)CO)C(=O)c2cc(NC(=O)Nc3cccc4ccccc34)ccc2O[C@H]1CN(C)C(=O)Nc1ccc(F)cc1	none (no result: CAL PDZ FP-1, CAL PDZ FP-2)
COc1ccccc1NC(=O)/C(=C\c1cccnc1)NC(=O)c1ccccc1	none
CCOc1cc(N2CCOCC2)c(OCC)cc1NC(=O)c1cc(C)cc(C)c1	CAL PDZ FP-1 76
O=C(NC1CCCC1)[C@@H]1[C@@H](CO)[C@@H]2Cn3c(cccc3=O)[C@H]1N2Cc1cc(F)ccc1F	none (no result: CAL PDZ FP-1, CAL PDZ FP-2)
CC(C)NC(=O)N(C)C[C@@H]1OCCCC[C@H](C)Oc2ccc(NC(=O)c3ccccc3)cc2C(=O)N([C@@H](C)CO)C[C@H]1C	none (no result: CAL PDZ FP-1, CAL PDZ FP-2)
COCC(=O)N(C)C[C@@H]1Oc2cc(-c3cccnc3)ccc2S(=O)(=O)N([C@H](C)CO)C[C@@H]1C	none (no result: CAL PDZ FP-1, CAL PDZ FP-2)
CCOCCOc1cc(NCc2ccccc2)c2ncn(C(C)C)c2c1	ARNT TACC3 PPI 19

Bioassay records deposited in PubChem by Broad Institute.
